Time and zone of inhibition data for 16 compounds are collected here from ChEMBL document CHEMBL1795234, “Practical synthesis, anticonvulsant, and antimicrobial activity of N-allyl and N-propargyl di(indolyl)indolin-2-ones” (2011).

Common to all, as to type: functional
Assay [1] deals with Mus musculus. Kind of assay: Anticonvulsant activity against maximum electric shock-induced seizure in Swiss albino mouse assessed as time spent in tonic clonus phase at 20 mg/kg, ip administered 30 mins before seizure induction by electroconvulsiometer analysis. The following applies: route intraperitoneal. The method in brief:
(§1)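 Inbred Swiss albino mice, both sexes, 25–30 g, 7-day adaptation, groups of 5, each used once, tested 10:00–16:00. Compound suspended in 0.5% Tween 80, 20 mg/kg ip 30 min before maximal electroshock; vehicle control group and ip phenytoin 20 mg/kg standard. Seconds spent in flexion, extensor and clonus phases recorded, mean ± SEM.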

Another assay has as its system Staphylococcus aureus. The assay can be described thus: Antibacterial activity against methicillin-sensitive Staphylococcus aureus 22 at 20 ug/ml after 24 hrs by cup plate method. The following applies: Staphylococcus aureus, 22, 24 h; read-out: IZ. The method in brief:
(§2)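 Cup-plate (well diffusion) on Mueller-Hinton agar; compounds at 20 µg/mL in methanol, 20 µL per well; one well with 20 µL methanol as solvent control; Amikacin standard run alike. Held in refrigerator 1 h for diffusion, then incubated 24 h at 37 °C; zone of inhibition around cup measured.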

In assay [2] the test system is Mus musculus. The assay can be described thus: Anticonvulsant activity against maximum electric shock-induced seizure in Swiss albino mouse assessed as time spent in tonic flexion phase at 20 mg/kg, ip administered 30 mins before seizure induction by electroconvulsiometer analysis. As to conditions: route intraperitoneal. The method in brief:
as §1

Another assay relates to Candida albicans. The assay can be described thus: Antifungal activity against Candida albicans ATCC 10231 at 20 ug/ml after 24 hrs by cup plate method. As to conditions: ATCC 10231, 24 h, read-out: IZ. The method in brief: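 C. albicans spores inoculated into lukewarm Sabouraud dextrose agar (pH 5.4, autoclaved 121 °C 15 min) and poured; cups filled with compound at 20 µg/mL, methanol solvent control, Ketoconazole standard. Kept refrigerated 1 h for diffusion, then incubated 24 h at 28 °C; zone of inhibition read.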

In assay [3] the test system is Mus musculus. The assay can be described thus: Anticonvulsant activity against maximum electric shock-induced seizure in Swiss albino mouse assessed as time spent in tonic extensor phase at 20 mg/kg, ip administered 30 mins before seizure induction by electroconvulsiometer analysis. The following applies: route intraperitoneal. The method, boiled down: as §1
A further assay relates to Escherichia coli. Kind of assay: Antibacterial activity against Escherichia coli K12 at 20 ug/ml after 24 hrs by cup plate method. The following applies: K-12, 24 h, read-out: IZ. The method, boiled down: as §2

As for `C=CCn1cc(C2(c3cn(CC=C)c4ccccc34)C(=O)Nc3ccccc32)c2ccccc21`, the Time was 3.6 s with Mus musculus [1], 5.8 s with Mus musculus [2] and 48 s in the assay on Mus musculus [3]. Also, the zone of inhibition at 20 µg/mL in the assay with Staphylococcus aureus came out at 12 mm; in the assay on Candida albicans, 11 mm; with Escherichia coli, 12 mm.
For the compound `C=CCn1cc(C2(c3cn(CC=C)c4ccccc34)C(=O)Nc3ccc([N+](=O)[O-])cc32)c2ccccc21`, the Time in the assay with Mus musculus [1] was determined as 3.4 s; in the assay with Mus musculus [2] it was 4.8 s; with Mus musculus [3], 39.2 s. Moreover, the zone of inhibition at 20 µg/mL came to 10 mm with Staphylococcus aureus, 15 mm in the assay on Candida albicans and 10 mm in the assay with Escherichia coli.
For `C=CCn1cc(C2(c3cn(CC=C)c4ccc(OC)cc34)C(=O)Nc3ccccc32)c2cc(OC)ccc21`, the results for the Time in the assay on Mus musculus [1], with Mus musculus [2] and in the assay on Mus musculus [3] were 3.2 s, 4.8 s and 31.8 s, respectively. Also, the zone of inhibition at 20 µg/mL in the assay with Staphylococcus aureus is 12 mm; in the assay on Candida albicans, 14 mm; with Escherichia coli it was 10 mm.
In the case of `C=CCn1cc(C2(c3cn(CC=C)c4ccc(OC)cc34)C(=O)Nc3ccc(Cl)cc32)c2cc(OC)ccc21`, the Time with Mus musculus [1] is listed as 3.4 s; with Mus musculus [2], 5.8 s; with Mus musculus [3] it was 31.6 s. For the same compound, the zone of inhibition at 20 µg/mL in the assay with Staphylococcus aureus was 10 mm; in the assay on Candida albicans, 10 mm; in the assay on Escherichia coli, 11 mm.
For the compound `C=CCn1cc(C2(c3cn(CC=C)c4ccc(OC)cc34)C(=O)Nc3ccc(Br)cc32)c2cc(OC)ccc21`, the Time in the assay on Mus musculus [1] came to 3.4 s; in the assay with Mus musculus [2] it was 4.8 s; in the assay with Mus musculus [3] it was 39.2 s. The zone of inhibition at 20 µg/mL with Staphylococcus aureus is 15 mm; in the assay with Candida albicans it was 14 mm; in the assay on Escherichia coli, 14 mm.
Take `C=CCn1cc(C2(c3cn(CC=C)c4ccc(OC)cc34)C(=O)N(CC(=O)OCC)c3ccccc32)c2cc(OC)ccc21`: the Time in the assay on Mus musculus [1] was determined as 3.4 s; in the assay on Mus musculus [2] it was 4.8 s; in the assay with Mus musculus [3] it was 31.6 s. The figures for the zone of inhibition at 20 µg/mL in the assay with Staphylococcus aureus, in the assay on Candida albicans and in the assay on Escherichia coli were 12 mm, 10 mm and 14 mm, respectively.
As to `O=C1Nc2ccccc2C1(c1cn(C/C=C/c2ccccc2)c2ccccc12)c1cn(C/C=C/c2ccccc2)c2ccccc12`, the Time in the assay with Mus musculus [1] is listed as 3.6 s; with Mus musculus [2], 4.8 s; in the assay with Mus musculus [3] it was 39.6 s. The zone of inhibition at 20 µg/mL in the assay on Staphylococcus aureus amounted to 10 mm; in the assay on Candida albicans it was 13 mm; with Escherichia coli, 14 mm.
As for `CC(C)=CCn1cc(C2(c3cn(CC=C(C)C)c4ccc(Br)cc34)C(=O)Nc3ccccc32)c2cc(Br)ccc21`, the Time was 3.4 s in the assay on Mus musculus [1], 4.8 s in the assay on Mus musculus [2] and 39.6 s in the assay with Mus musculus [3]. In addition, the zone of inhibition at 20 µg/mL in the assay on Staphylococcus aureus worked out at 14 mm; with Candida albicans, 12 mm; with Escherichia coli, 12 mm.
`C#CCN1C(=O)C(c2cn(CC=C(C)C)c3ccc(Br)cc23)(c2cn(CC=C(C)C)c3ccc(Br)cc23)c2ccccc21`: the results for the Time in the assay on Mus musculus [1], in the assay on Mus musculus [2] and in the assay on Mus musculus [3] were 2.8 s, 5.4 s and 31.6 s, respectively. For the same compound, the zone of inhibition at 20 µg/mL amounted to 15 mm in the assay on Staphylococcus aureus, 10 mm in the assay with Candida albicans and 15 mm with Escherichia coli.
As to `C#CCn1cc(C2(c3cn(CC#C)c4ccccc34)C(=O)Nc3ccccc32)c2ccccc21`, the Time with Mus musculus [1] came to 3.2 s; in the assay with Mus musculus [2], 4.8 s; in the assay with Mus musculus [3] it was 39.2 s. In addition, the figures for the zone of inhibition at 20 µg/mL with Staphylococcus aureus, with Candida albicans and with Escherichia coli were 11 mm, 12 mm and 10 mm, respectively.
`C#CCn1cc(C2(c3cn(CC#C)c4ccccc34)C(=O)N(Cc3ccccc3)c3ccccc32)c2ccccc21`: the figures for the Time in the assay on Mus musculus [1], in the assay on Mus musculus [2] and in the assay with Mus musculus [3] were 3.2 s, 4.8 s and 39.2 s, respectively. For the same compound, the zone of inhibition at 20 µg/mL in the assay on Staphylococcus aureus was 15 mm; with Candida albicans it was 13 mm; in the assay with Escherichia coli, 17 mm.
On to `C#CCN1C(=O)C(c2cn(CC#C)c3ccccc23)(c2cn(CC#C)c3ccccc23)c2ccccc21`, for which the figures for the Time with Mus musculus [1], with Mus musculus [2] and with Mus musculus [3] were 3.6 s, 5.4 s and 31.8 s, respectively. Also, the zone of inhibition at 20 µg/mL in the assay with Staphylococcus aureus was determined as 10 mm; in the assay with Candida albicans, 12 mm; in the assay on Escherichia coli, 10 mm.
Turning to `C#CCn1c(C)c(C2(c3c(C)n(CC#C)c4ccccc34)C(=O)Nc3ccccc32)c2ccccc21`, the Time in the assay on Mus musculus [1] was 2.8 s; in the assay with Mus musculus [2] it was 5.4 s; in the assay on Mus musculus [3] it was 31.6 s. The zone of inhibition at 20 µg/mL in the assay with Staphylococcus aureus, with Candida albicans and in the assay on Escherichia coli was 15 mm each time.
As to `NCC[C@H](O)C(=O)N[C@@H]1C[C@H](N)[C@@H](O[C@H]2O[C@H](CN)[C@@H](O)[C@H](O)[C@H]2O)[C@H](O)[C@H]1O[C@H]1O[C@H](CO)[C@@H](O)[C@H](N)[C@H]1O` [AMIKACIN], the zone of inhibition at 20 µg/mL in the assay on Staphylococcus aureus was 17 mm; in the assay on Escherichia coli it was 18 mm.
Regarding `CC(=O)N1CCN(c2ccc(OCC3COC(Cn4ccnc4)(c4ccc(Cl)cc4Cl)O3)cc2)CC1` (centres undefined) [KETOCONAZOLE], in the assay with Candida albicans, the zone of inhibition at 20 µg/mL was 16 mm.
With `O=C1NC(=O)C(c2ccccc2)(c2ccccc2)N1` [PHENYTOIN], the Time in the assay on Mus musculus [1] is reported as 3.4 s; in the assay with Mus musculus [2], 5.6 s; in the assay with Mus musculus [3], 43 s.
